Bioassay records: PubChem BioAssay, several laboratories
Shown are actives, neighbours in structure and some others; about 3% of the full set was active somewhere.
GC-A act = GC-A (human) enzyme activation. HEK293 GC-A cells, cGMP TR-FRET, EC30 ANP; 0% at EC30 ANP, 100% saturating ANP. P16066. 370,000 tested, 0.14% active. AID 1671463. activation, % at 10 µM; in the data active means activation above about 40%
Hep lipid drop = modulators of hepatic lipid droplet formation. inhibition, % at 6.5 µM. AID 1656. AML12 mouse hepatocytes, oleate lipid droplets, BODIPY imaging. 240,000 tested, 0.4% active;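 active means lipid droplet intensity inhibited by at least 50%, with more than 500 cells counted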
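Material – mouse AML12 hepatocyte cell line, fixed after treatment · Compound dosing – one dose, 6.5 µM compound · Times – compound with oleate, overnight · Measured by – Image-based BODIPY and DAPI two-channel analysis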
NPR2 activator = GC-B (human) receptor activation; P20594; HEK293-GC-B cells, CNP EC30, cGMP TR-FRET; 0% at EC30 CNP, 100% saturating CNP; 370,000 tested, 0.11% active; activation, % at 10 µM;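 active means activation at 10 µM reaching about 35% in either raw or pattern-adjusted values, limit read from the data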
GASC-1 inh = blocks human GASC-1 demethylase activity; 330,000 tested, 0.069% active; AID 2099; Q9H3R0; GST-JMJD2C(1-420) H3K9me3 demethylation, DELFIA europium; inhibition, % at 2.35 µM;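 active means more than half of a compound's replicate wells show inhibition beyond 50%, single wells judged on their own value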;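 further: signal counts dimethyl H3K9 product captured on neutravidin plate; 0% = median of DMSO wells and 100% = 0.3 times that DMSO median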
Target sequence (Q9H3R0 1-420 limits assumed): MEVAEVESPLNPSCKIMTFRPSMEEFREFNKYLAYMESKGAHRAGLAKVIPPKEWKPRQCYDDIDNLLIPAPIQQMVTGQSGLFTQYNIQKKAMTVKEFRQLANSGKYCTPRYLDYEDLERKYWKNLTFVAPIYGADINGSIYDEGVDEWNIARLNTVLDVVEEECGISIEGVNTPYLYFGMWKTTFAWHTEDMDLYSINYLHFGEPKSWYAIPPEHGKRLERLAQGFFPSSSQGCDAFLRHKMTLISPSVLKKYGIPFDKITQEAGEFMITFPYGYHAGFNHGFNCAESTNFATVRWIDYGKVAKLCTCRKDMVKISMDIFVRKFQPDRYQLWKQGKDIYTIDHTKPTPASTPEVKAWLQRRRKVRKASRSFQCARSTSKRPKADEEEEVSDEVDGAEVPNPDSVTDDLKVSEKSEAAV
GRIN3A LBD mod = modulators (binders) of human NR3A ligand-binding domain; AID 1259313; NR3A LBD differential scanning fluorimetry, Tm shift; 0% = protein alone, 100% = glycine-bound protein; 340,000 tested, 2.5% active; Tm shift relative to glycine control, % at 25 µM;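 active means melting temperature shift of at least 10% of the positive control shift, at one fixed dose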
aDG glyco up = alpha-DG glycosylation activation; Pro5-aDG cells, alpha-DG glycosylation AlphaScreen (IIH6); 0% Pro5, 100% B10-LARGE cell signal; activation, % at 10 µM; 360,000 tested, 0.22% active; AID 624168;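 active means activation of at least 8% versus controls, or a plate z-score of at least 8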;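 further: Pro5 are CHO cells carrying HIG-tagged alpha-DG that lacks glycosylation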
Numbers without * were called inactive; ? = inconclusive; · = no result shown.

SMILES	GC-A act	Hep lipid drop	NPR2 activator	GASC-1 inh	GRIN3A LBD mod	aDG glyco up
CCCCOCCCNC(=O)C[C@H]1C[C@@]2(C(=O)OC)C(=C[C@H](COCc3ccccc3)O[C@@H]2C)N(CCC2=CCCCC2)C1=O	-1	·	-2	·	·	·
CCC(Oc1ccccc1)C(=O)Nc1ccccc1C(=O)N1CCCCC1 (stereo not drawn)	-4	-10	-5	-2	10	0
C/C=C/C(=O)N1CCC(C(=O)NCC2COc3ccccc3O2)CC1 (stereo not drawn)	3	·	9	·	·	·
C/C(=N\N=C(/N)SC1CC(=O)N(c2ccc(Cl)c(Cl)c2)C1=O)c1cccs1 (stereo not drawn)	-5	·	-9	2	34*	0
COc1ccc(-c2cc(C#N)nc(Cl)n2)cc1	78*	-1	20	3	4	0
Cn1c2ccccc2c(=O)c2cc(C#Cc3cccc(N)c3)ccc21	·	·	·	-1	22*	1
Cc1ccc(NC(=O)c2ccc(=O)[nH]c2)cc1S(=O)(=O)N1CCCCCC1	-1	·	-2	-6	-1	0
COC(=O)CN(c1cc(OC)ccc1OC)S(=O)(=O)c1ccc(OC)c(OC)c1	-8	-10	-9	4	10*	0
CC(=O)Nc1cccc(NC(=S)Nc2ccc(F)c(Cl)c2)c1	6	-41	3	7	12*	0
CN(C)S(=O)(=O)c1cccc(NC(=O)COC(=O)c2cn(-c3ccccc3)nc2-c2ccccc2)c1	-5	4	-2	0	14*	0
CC(OC(=O)c1ccc2c(c1)OCO2)C(=O)NC1CCCCC1 (stereo not drawn)	0	·	-3	·	·	0
CCOC(=O)N1CCN(C(=O)CN(c2ccccc2OC)S(=O)(=O)c2ccc(OC)cc2)CC1	0	0	-2	16	-1	0
CCOC(=O)[C@@]12CCC3=C1N(CCC3)C(=O)[C@H](CC(=O)N1CCSCC1)C2	0	·	1	·	·	·
Cc1ccc(S(=O)(=O)NC(=O)ON=Cc2ccc3c(c2)OCO3)cc1	1	·	4	·	·	·
COc1cc2cc(CCCOC(=O)c3ccc4c(c3)OCO4)oc(=O)c2cc1OC	-4	·	-6	2	-2	0
CCCN1C(=O)/C(=C/c2ccc(C)o2)SC1=Nc1ccc(OC)cc1	-3	·	-2	-2	3	0
NS(=O)(=O)c1ccc(CCNc2ncnc3sccc23)cc1	2	0	7	-13	19*	1
CN1CCn2cnc(C(=O)NCCCCCNC(=O)OC(C)(C)C)c2C1=O	3	·	-1	·	·	0
COc1ccc(-c2nc3ncccn3c2Nc2ccc3c(c2)OCCO3)cc1	46*	-11	43*	3	4	0
COC(=O)c1cc(S(=O)(=O)Nc2nn(C)c3cccc(F)c23)oc1C	-1	9	2	8	-4	0
O=C(CCCc1c[nH]c2ccccc12)NCCc1c[nH]c2ccccc12	-2	35	3	3	15*	0
O=C(CCCOc1ccc(Cl)cc1Cl)N/N=C/c1ccc(Cl)cc1	2	-23	3	-7	8	0
CCOC(=O)C(C)Sc1nc2c(cnn2-c2ccc(F)cc2)c(=O)[nH]1 (stereo not drawn)	4	-20	-8	-7	-1	0
Cc1ccc(-c2nc3ncccn3c2Nc2ccc3c(c2)OCCO3)o1	10	-20	7	19	-1	0
Cc1cccc(N2C(S)=C(C#N)C(=O)NC23CCCCC3)c1	7	-9	-2	6	16*	0
SMILES	GC-A act	Hep lipid drop	NPR2 activator	GASC-1 inh	GRIN3A LBD mod	aDG glyco up
CC(C)=CCC[C@](C)(O)C1CC[C@]2(C)C1C(O)CC1[C@@]3(C)CCC(O)C(C)(C)C3C(O[C@@H]3OC(CO)C(O)C(O)C3O[C@@H]3OC(C)C(O)C(O)C3O)C[C@]12C (stereo partly drawn)	0	·	-2	-9	10*	0
CC(C)Oc1cccc(-c2n[nH]c(=S)n2N=Cc2ccc(O)cc2O)c1	2	·	-1	·	·	·
CN1c2ccsc2C(O)=C(C(=S)Nc2ccc(F)c(Cl)c2)S1(=O)=O	4	14	3	-36	26*	0
Cc1nc2ccc(NC(=O)c3nn(C(C)C)c(=O)c4ccccc34)cc2s1	4	18	-6	3	17*	0
Cc1nc(-c2ccccc2)nc2sc(C(=O)c3ccc(F)cc3)c(N)c12	1	2	-7	-10	15*	0
COc1ccc(-c2nc(-c3ccc(O)cc3O)cs2)cc1OC	-18	13	-5	-1	26*	0
CCCCCCCCCCCC1=C(O)C(=O)C=C(O)C1=O	·	·	·	-9	-14	0
COc1cc2c(cc1NC(=O)CSc1nnc(-c3cccc(Cl)c3)n1Cc1ccco1)oc1ccccc12	0	·	5	·	·	·
O=C(Cc1ccc(Cl)cc1)Nc1ccc(-c2cc3ccccc3oc2=O)c(Cl)c1	12	-14	12	24	19*	0
Cc1ccc(-n2c(COc3ccccc3)nnc2SCC(=O)Nc2ccccc2-c2ccccc2)cc1	-7	·	5	·	·	·
CN(CCc1ccccc1)C(=O)c1cccc(NC(=O)Cc2cccc(NC(=O)C3CCCN(C(=O)C4CCCC4)C3)c2)c1 (stereo not drawn)	1	·	1	·	1	0
Cc1cc2c(nc1C)CCCN2Cc1ccccn1	-1	·	4	·	·	·
Fc1cc(F)c(C2SCCN2C(=S)Nc2cccc(C(F)(F)F)c2)c(F)c1 (stereo not drawn)	-1	-1	-5	-23	16*	0
C#CCNC(=O)C[C@H]1C[C@@]2(C(=O)OC)C(=C[C@H](C3CCCC3)O[C@@H]2C)N(Cc2ccccc2)C1=O	-8	·	-2	·	·	·
O=C(Nc1cccc(-n2cnnn2)c1)c1ccoc1COc1ccc(Cl)cc1	7	-2	-4	-17	21*	0
CCOC(=O)c1c(N)sc(C(=O)OC)c1C	1	0	7	-8	6	1
CCOc1ccc(CN2CCNC(=O)C2CC(=O)NCCN2CCOC2=O)cc1 (stereo not drawn)	1	-41	3	3	16*	0
COC(=O)[C@]1(CNS(=O)(=O)C2CC2)CC(=O)N(C)[C@@H]1c1ccccc1	8	·	-6	·	·	·
CCCOc1ccc(/C=C2/C(=O)ON=C2C)cc1Cl	45*	-5	16	-5	4	0
O=C1NCCN/C1=C\C(=O)c1ccc(Cl)cc1	41*	-6	-2	?	0	0
O=C(N/C(=C/C=C/c1ccccc1)C(=O)N1CCCCC1)c1ccc([N+](=O)[O-])cc1	0	-9	-4	1	-2	0
